Compounds with a hit are over-represented: about 2.9% of the library has one in this group of screens.
SIAE inh: blocks human sialic acid acetylesterase; Q9HAT2; SIAE FP-Rh probe binding, fluorescence polarization; inhibition, % at 9.66 µM; 370,000 compounds, 0.69% hits; AID 1053197;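 active = inhibition above a cutoff: mean of compounds within the control limits plus 3 SD of those, cut at about 17% in these data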;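 note: 0% = plate median of compound wells and 100% = probe without SIAE protein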
mABHD4 FP: inhibits mouse alpha/beta hydrolase domain 4; Q8VD66; purified mABHD4, FP-Rh probe fluorescence polarization; inhibition, % at 8.92 µM; 370,000 compounds, 0.54% hits; AID 720543;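 active = inhibition exceeding the mean over every tested compound plus 3 SD, cut at about 30% in these data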;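 note: 0% = plate median of compound wells and 100% = S159A mutant with DMSO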
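Test system: mouse ABHD4 enzyme, wild type. Reagent: FP-Rh fluorescent activity-based probe, added after compound pre-incubation. Timing: pre-incubation 45 min, probe exposure 60 min, at 25 °C. Technique: FP readout, ex 525 nm / em 598 nm. Benchmarks: high control S159A mutant with DMSO, low control median of compound wells.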
PAD4 inh: blocks human protein arginine deiminase 4; AID 485272; 330,000 compounds, 0.41% hits; inhibition, % at 6.36 µM; Q9UM07; recombinant PAD4, RCA probe fluorescence polarization;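 active = percent inhibition above a cutoff equal to the mean of all tested compounds plus 3 SD, cut at about 15% in these data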;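 note: 0% = PAD4 with RCA probe and DMSO and 100% = probe without PAD4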
TCR-CD3 inh: human TCR-CD3 binding inhibition | inhibition, % at 9.4 µM | 360,000 compounds, 0.37% hits | AID 651800 | TAMRA-labeled TCR probe fluorescence, biochemical; in the data active = inhibition above about 19%;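 note: recombinant mutant TCR 2C K166C tagged with TAMRA read by polarization; 0% = receptor in buffer alone and 100% = receptor with positive control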
PRMT1 inh: PRMT1 (human) inhibition, primary screen; inhibition, % at 2.79 µM; 370,000 compounds, 1.3% hits; Q99873; recombinant PRMT1, activity-based probe fluorescence polarization; AID 652257;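 active = inhibition above about 21% made by adding two undisclosed values, limit read from the data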
HTRA1 inhibitor: HTRA1 (human) protease inhibition; Q92743; AID 504803; 340,000 compounds, 0.5% hits; inhibition, % at 5.96 µM; recombinant HTRA1, FP-rhodamine activity-based probe, fluorescence polarization; in the data active = inhibition above about 36%;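 note: 0% = enzyme with DMSO and 100% = wells lacking enzyme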
Target sequence (Q92743 whole entry, looked up): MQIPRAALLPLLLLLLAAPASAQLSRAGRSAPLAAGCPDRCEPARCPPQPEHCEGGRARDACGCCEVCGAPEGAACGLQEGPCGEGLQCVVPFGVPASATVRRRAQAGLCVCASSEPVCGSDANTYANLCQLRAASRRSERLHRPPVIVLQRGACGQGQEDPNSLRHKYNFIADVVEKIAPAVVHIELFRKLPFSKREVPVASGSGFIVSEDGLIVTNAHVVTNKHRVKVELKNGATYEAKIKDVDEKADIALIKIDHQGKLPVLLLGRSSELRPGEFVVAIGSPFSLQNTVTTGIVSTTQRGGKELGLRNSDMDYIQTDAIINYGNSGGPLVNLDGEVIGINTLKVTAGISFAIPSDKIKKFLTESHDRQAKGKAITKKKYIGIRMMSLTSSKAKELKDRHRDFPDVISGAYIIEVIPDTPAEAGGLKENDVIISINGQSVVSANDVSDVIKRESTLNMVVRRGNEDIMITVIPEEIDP
* hit, by the source's call.

What do the screens show for `CCCCCOc1ccc(/C=N/NC(=O)CSc2nnc(-c3ccc(OC)cc3)n2-c2ccc(C)cc2)cc1`?
SIAE inh: 0; mABHD4 FP: 0; PRMT1 inh: -2

What do the screens show for `Cc1ccccc1Nc1nc(NCc2ccco2)c2ccccc2n1`?
SIAE inh: -1; mABHD4 FP: 20; PAD4 inh: -5; TCR-CD3 inh: 0; PRMT1 inh: 1; HTRA1 inhibitor: -32

What do the screens show for `O=C(c1ccc(F)cc1F)N(Cc1ccccn1)CC1CCCO1` (stereo not given)?
SIAE inh: -1; mABHD4 FP: 7; PRMT1 inh: -2

Results for CCn1cc(C(=O)O)c(=O)c2cnc(N3CCN(C(=S)NC(=O)c4ccc(OC)cc4)CC3)nc21 ?
SIAE inh: 17*; mABHD4 FP: -3; PAD4 inh: -3; TCR-CD3 inh: -8; PRMT1 inh: -6; HTRA1 inhibitor: 1

How did O=C1C(C=Nc2ccccc2)=C(O)c2ccccc21 do in these assays?
SIAE inh: 3; mABHD4 FP: 5; PAD4 inh: -3; TCR-CD3 inh: 5; PRMT1 inh: 3; HTRA1 inhibitor: -4

How did CCN1CCN(Cc2c(O)ccc3c2O/C(=C\C=C\c2ccccc2)C3=O)CC1 do in these assays?
SIAE inh: -5; mABHD4 FP: 11; PAD4 inh: -6; TCR-CD3 inh: -3; PRMT1 inh: 22*; HTRA1 inhibitor: -3

How did N#Cc1cc(-c2ccccc2)nn1-c1ccccc1 do in these assays?
SIAE inh: 3; mABHD4 FP: -1; PAD4 inh: -2; TCR-CD3 inh: 3; PRMT1 inh: 23*; HTRA1 inhibitor: -25

How did O=C1C(=Cc2ccco2)CCCC1=Cc1ccco1 do in these assays?
SIAE inh: 4; mABHD4 FP: -1; TCR-CD3 inh: 11; PRMT1 inh: 29*; HTRA1 inhibitor: 22

What do the screens show for `Cc1cccc(C)c1N1CCN(C(=O)Nc2ccc3c(c2)OCCO3)CC1`?
SIAE inh: -1; mABHD4 FP: 0; PAD4 inh: -5; TCR-CD3 inh: -3; PRMT1 inh: -2; HTRA1 inhibitor: -13

What do the screens show for `O=C1[C@@H](C2CCCCC2)[C@@H]2c3ccccc3C=NN2[C@@H]2c3ccccc3C=NN12`?
SIAE inh: 1; mABHD4 FP: -2; PRMT1 inh: -1

What do the screens show for `C=CCN=C1NC(c2ccccc2)C(C(=O)OC)=C(C)N1C` (stereo not given)?
SIAE inh: 1; mABHD4 FP: -2; TCR-CD3 inh: 7; PRMT1 inh: -2

What do the screens show for `N#Cc1c(Nc2ccccc2Cl)s[nH]c1=O`?
SIAE inh: 0; mABHD4 FP: 4; PAD4 inh: -2; TCR-CD3 inh: 2; PRMT1 inh: 23*; HTRA1 inhibitor: -5

What do the screens show for `CC(=O)NC1Sc2ccccc2N=C1c1ccccc1` (stereo not given)?
SIAE inh: 0; mABHD4 FP: 4; PAD4 inh: -2; TCR-CD3 inh: 11; PRMT1 inh: 26*; HTRA1 inhibitor: -12

Results for Cc1ccc(OCC(=O)c2ccc(Cl)s2)c([N+](=O)[O-])n1 ?
SIAE inh: 3; mABHD4 FP: 27; PAD4 inh: -7; TCR-CD3 inh: 12; PRMT1 inh: 24*; HTRA1 inhibitor: 17

How did Clc1ccccc1/C=N/NC1=Nc2cccc3cccc1c23 do in these assays?
SIAE inh: 0; mABHD4 FP: 1; PAD4 inh: -12; TCR-CD3 inh: 0; PRMT1 inh: 0; HTRA1 inhibitor: -7

What do the screens show for `C=CCNC(=O)c1ccc(Cl)cc1Cl`?
SIAE inh: 0; mABHD4 FP: 0; PAD4 inh: 0; TCR-CD3 inh: -3; PRMT1 inh: 0; HTRA1 inhibitor: 7

What do the screens show for `C(=N\Nc1nc(-c2ccccc2)cs1)/c1ccco1`?
SIAE inh: 8; mABHD4 FP: 13; PAD4 inh: 2; TCR-CD3 inh: -3; PRMT1 inh: 24*; HTRA1 inhibitor: 9

What do the screens show for `COC(=O)[C@]12C[C@H](CC(=O)N3CCC(c4ccccc4)CC3)C(=O)N(CCc3ccc(OC)c(OC)c3)C1=C[C@H](C(C)C)O[C@@H]2C1CC1`?
SIAE inh: 2; mABHD4 FP: 1; PRMT1 inh: 3

Results for C=C1C(=O)[C@]23C[C@H]1CCC2[C@@]1(C)C(C[C@@H]3O)[C@](C)(C(=O)OC)CC[C@@H]1OC(C)=O (stereo not given in full) ?
SIAE inh: -2; mABHD4 FP: 5; TCR-CD3 inh: -3; PRMT1 inh: 24*

What do the screens show for `CCOC(=O)c1ccc(NC(=O)Cn2ncc(Cl)c(Cl)c2=O)cc1`?
SIAE inh: -4; mABHD4 FP: -4; PAD4 inh: -6; TCR-CD3 inh: -2; PRMT1 inh: 25*; HTRA1 inhibitor: -11

Results for CSc1nc(SCCO)c2sc3nc(-c4ccco4)c4c(c3c2n1)CC(C)(C)OC4 ?
SIAE inh: -8; mABHD4 FP: 2; TCR-CD3 inh: -2; PRMT1 inh: 22*; HTRA1 inhibitor: -22

What do the screens show for `CCOC(=O)Cn1cc(CN2CCS(=O)(=O)N(Cc3ccccc3)C(C(=O)OC)C2)nn1` (stereo not given)?
SIAE inh: 0; mABHD4 FP: 3; PRMT1 inh: -1

Results for CCOC(=O)N1CCN(C(=O)C[C@H]2C[C@@]3(C(=O)OC)C(=C[C@H](C4CCCC4)O[C@@H]3C)N(Cc3cccc4ccccc34)C2=O)CC1 ?
SIAE inh: 0; mABHD4 FP: -15; PRMT1 inh: -1

What do the screens show for `COC(=O)C1CSC(C(=O)OC)N1C(=O)Nc1ccccc1` (stereo not given)?
SIAE inh: -2; mABHD4 FP: 5; PAD4 inh: 5; TCR-CD3 inh: 1; PRMT1 inh: 24*; HTRA1 inhibitor: -5

How did Cc1ccc(C(=O)OCn2ncc(Cl)c(Cl)c2=O)cc1 do in these assays?
SIAE inh: 1; mABHD4 FP: 2; PAD4 inh: 20*; TCR-CD3 inh: -3; PRMT1 inh: 2; HTRA1 inhibitor: -10

Results for c1ccc(CCCN2CCOCC2)cc1 ?
SIAE inh: 2; mABHD4 FP: 7; TCR-CD3 inh: 1; PRMT1 inh: 0; HTRA1 inhibitor: 3

How did Cc1ncc(CO)c(/C=N/NC(=S)Nc2cccc(Cl)c2)c1O do in these assays?
PAD4 inh: -1; HTRA1 inhibitor: 43*

What do the screens show for `COC(=O)c1ccc2nc(C3CCCCC3)c(Cc3ccccc3OC)n2c1`?
SIAE inh: 2; mABHD4 FP: -6; TCR-CD3 inh: 1; PRMT1 inh: -4

Results for CCCn1c2ccccc2c2nnc(SCCN3CCOCC3)nc21 ?
SIAE inh: 0; mABHD4 FP: -2; PAD4 inh: 3; TCR-CD3 inh: 2; PRMT1 inh: 24*; HTRA1 inhibitor: 11

Results for O=C(CSC1=NC2(CCCCCC2)N=C1c1ccccc1)Nc1ccc2c(c1)OCCO2 ?
SIAE inh: -7; mABHD4 FP: -10; PAD4 inh: 3; TCR-CD3 inh: -2; PRMT1 inh: 2; HTRA1 inhibitor: -24

What do the screens show for `COc1cc(C=NN=c2sc3ccccc3n2C)ccc1OCCO`?
SIAE inh: -2; mABHD4 FP: 3; TCR-CD3 inh: 1; PRMT1 inh: -5

Screening results (PubChem)
